{"source": "ChEMBL document CHEMBL4196046", "about": "“Design, synthesis, and structure-activity-relationship of a novel series of CXCR4 antagonists” (Eur J Med Chem, 2018)", "key": {"[1]": {"target": "T1, C-X-C chemokine receptor type 4 (Homo sapiens, UniProt P61073)", "T1 sequence (P61073 whole entry)": "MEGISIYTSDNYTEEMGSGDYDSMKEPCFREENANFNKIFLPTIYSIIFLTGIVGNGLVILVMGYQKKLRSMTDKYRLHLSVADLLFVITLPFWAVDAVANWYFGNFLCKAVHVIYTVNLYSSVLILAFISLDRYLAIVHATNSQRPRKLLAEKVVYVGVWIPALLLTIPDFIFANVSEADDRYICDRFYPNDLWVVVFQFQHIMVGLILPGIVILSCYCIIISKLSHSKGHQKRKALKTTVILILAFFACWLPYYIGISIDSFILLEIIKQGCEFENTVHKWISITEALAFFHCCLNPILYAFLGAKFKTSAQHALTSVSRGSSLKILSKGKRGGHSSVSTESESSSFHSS", "experiment": "Displacement of 12G5-CXCL12 from CXCR4 in human HPBALL cells after 3 hrs by FACS analysis", "type": "cell-based"}, "[2]": {"target": "T1, C-X-C chemokine receptor type 4", "experiment": "Antagonist activity at CXCR4 in human CD4+ T cells assessed as inhibition of CXCL12-mediated cytosolic calcium level preincubated with compounds followed by CXCL12 stimulation by calcium 4 dye-based FLIPR assay", "type": "functional, cell-based"}, "[3]": {"target": "Voltage-gated inwardly rectifying potassium channel KCNH2 (Homo sapiens, UniProt Q12809)", "sequence (Q12809 whole entry)": "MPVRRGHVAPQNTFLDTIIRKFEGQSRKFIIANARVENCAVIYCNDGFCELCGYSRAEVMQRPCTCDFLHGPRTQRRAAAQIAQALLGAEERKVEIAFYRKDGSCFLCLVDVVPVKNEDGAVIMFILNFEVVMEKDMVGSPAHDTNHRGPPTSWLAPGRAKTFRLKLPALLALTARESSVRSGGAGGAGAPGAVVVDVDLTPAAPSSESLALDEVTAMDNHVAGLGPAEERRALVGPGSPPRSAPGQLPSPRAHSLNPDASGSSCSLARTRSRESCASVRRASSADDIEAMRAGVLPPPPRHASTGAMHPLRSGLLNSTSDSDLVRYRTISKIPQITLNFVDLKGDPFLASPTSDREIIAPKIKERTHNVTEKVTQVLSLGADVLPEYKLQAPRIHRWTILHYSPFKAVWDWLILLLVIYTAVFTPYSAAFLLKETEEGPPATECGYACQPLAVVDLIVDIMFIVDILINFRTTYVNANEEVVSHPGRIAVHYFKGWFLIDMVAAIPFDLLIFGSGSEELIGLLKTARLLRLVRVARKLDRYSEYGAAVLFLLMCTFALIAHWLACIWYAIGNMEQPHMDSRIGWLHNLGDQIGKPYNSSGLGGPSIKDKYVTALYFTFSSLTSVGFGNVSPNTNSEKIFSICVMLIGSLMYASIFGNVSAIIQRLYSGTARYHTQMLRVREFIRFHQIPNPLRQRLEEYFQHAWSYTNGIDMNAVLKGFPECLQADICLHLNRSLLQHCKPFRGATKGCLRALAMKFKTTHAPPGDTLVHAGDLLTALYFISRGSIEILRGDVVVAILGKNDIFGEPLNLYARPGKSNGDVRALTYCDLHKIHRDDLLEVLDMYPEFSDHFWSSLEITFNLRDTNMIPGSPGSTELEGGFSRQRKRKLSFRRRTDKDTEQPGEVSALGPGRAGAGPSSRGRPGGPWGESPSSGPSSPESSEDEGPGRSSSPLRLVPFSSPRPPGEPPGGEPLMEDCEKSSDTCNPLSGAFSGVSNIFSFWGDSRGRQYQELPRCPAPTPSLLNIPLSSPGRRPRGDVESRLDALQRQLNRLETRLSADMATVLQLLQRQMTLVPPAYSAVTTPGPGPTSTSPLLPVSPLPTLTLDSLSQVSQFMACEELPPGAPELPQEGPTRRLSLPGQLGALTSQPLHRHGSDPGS", "experiment": "Inhibition of human ERG expressed in CHO cells after 4 mins at -80 mV holding potential by Qpatch assay", "type": "cell-based"}, "[4]": {"experiment": "Apparent permeability across apical to basolateral side in human Caco2 cells at 2 uM by LC-MS/MS method", "type": "ADME, cell-based", "conditions": "Caco-2"}, "[5]": {"experiment": "Efflux ratio of apparent permeability across basolateral to apical over apical to basolateral side in human Caco2 cells at 2 uM by LC-MS/MS method", "type": "ADME, cell-based", "conditions": "Caco-2"}, "[6]": {"experiment": "Intrinsic clearance in human liver microsomes at 1 uM preincubated for 10 mins followed by NADPH addition measured after 30 to 60 mins by LC-MS/MS method", "type": "ADME, microsome", "conditions": "read-out: CLH"}, "[7]": {"experiment": "Intrinsic clearance in mouse liver microsomes at 1 uM preincubated for 10 mins followed by NADPH addition measured after 30 to 60 mins by LC-MS/MS method", "type": "ADME, microsome", "conditions": "read-out: CLH"}, "[8]": {"experiment": "Half life in human liver microsomes at 1 uM preincubated for 10 mins followed by NADPH addition measured after 30 to 60 mins by LC-MS/MS method", "type": "ADME, microsome"}, "[9]": {"experiment": "Half life in mouse liver microsomes at 1 uM preincubated for 10 mins followed by NADPH addition measured after 30 to 60 mins by LC-MS/MS method", "type": "ADME, microsome"}, "[10]": {"target": "T1, C-X-C chemokine receptor type 4", "experiment": "Antagonist activity at CXCR4-mediated chemotaxis in human MDA-MB-231 cells assessed as inhibition of CXCL12-induced cell invasion at 100 nM after 24 hrs by crystal violet staining-based microscopic matrigel assay", "type": "functional", "summary_of_the_method": "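MDA-MB-231 cells (1 × 10⁵ cells/well) plus compound (100 nM) in upper chamber of 8-µm-pore Boyden inserts coated with 50mg/L Matrigel; CXCL12 in serum-free medium in lower chamber as chemoattractant. After 24 h, non-invaded cells wiped off; invaded cells fixed in cold methanol, crystal violet stained, counted in 10 random fields (100×). Three independent experiments; t-test vs control.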"}, "[11]": {"target": "T1, C-X-C chemokine receptor type 4", "experiment": "Potency index, ratio of AMD3100 IC50 to compound IC50 for CXCR4 in human CD4+ T cells", "type": "cell-based"}, "[12]": {"tested_on": "MDA-MB-231", "experiment": "Antiproliferative activity against human MDA-MB-231 cells at 400 nM after 24 to 48 hrs by MTT assay", "type": "functional, cell-based", "summary_of_the_method": "(§1)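 Cells seeded at 5 × 10³ cells/well, treated with compound, incubated at 37 °C, 5% CO₂ (48 h in methods; 24 h in figure legend), then 4 h with MTT reagent; formazan dissolved in DMSO, absorbance at 570 nm. Mean±SD of three independent experiments.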"}, "[13]": {"tested_on": "MCF7", "experiment": "Antiproliferative activity against human MCF7 cells at 400 nM after 24 to 48 hrs by MTT assay", "type": "functional, cell-based", "summary_of_the_method": "as §1"}, "[14]": {"experiment": "Antiproliferative activity against HOSEC at 400 nM after 24 to 48 hrs by MTT assay", "conditions": "human, 0.4 µM", "summary_of_the_method": "as §1"}, "[15]": {"target": "CYP3A4 (Homo sapiens, UniProt P08684)", "sequence (P08684 whole entry)": "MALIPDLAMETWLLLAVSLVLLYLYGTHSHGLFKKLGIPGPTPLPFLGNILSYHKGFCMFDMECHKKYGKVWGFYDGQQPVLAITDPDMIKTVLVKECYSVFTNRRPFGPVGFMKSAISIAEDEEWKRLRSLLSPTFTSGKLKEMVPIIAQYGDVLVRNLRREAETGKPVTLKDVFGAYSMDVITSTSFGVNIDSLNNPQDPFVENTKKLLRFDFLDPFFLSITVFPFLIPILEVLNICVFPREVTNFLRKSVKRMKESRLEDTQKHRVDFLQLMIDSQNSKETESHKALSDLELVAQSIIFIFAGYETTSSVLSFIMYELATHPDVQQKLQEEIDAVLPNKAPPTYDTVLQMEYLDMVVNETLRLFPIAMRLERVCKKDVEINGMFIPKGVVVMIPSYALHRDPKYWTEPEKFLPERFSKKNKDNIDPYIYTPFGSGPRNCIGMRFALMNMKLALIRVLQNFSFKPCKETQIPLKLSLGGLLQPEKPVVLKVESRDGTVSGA", "experiment": "Inhibition of CYP3A4 in human liver microsomes at 10 uM using midazolam as substrate preincubated for 10 min followed by NADPH addition measured after 10 mins by LC-MS/MS analysis relative to control", "type": "ADME", "conditions": "probe midazolam"}, "[16]": {"target": "CYP2D6 (Homo sapiens, UniProt P10635)", "sequence (P10635 whole entry)": "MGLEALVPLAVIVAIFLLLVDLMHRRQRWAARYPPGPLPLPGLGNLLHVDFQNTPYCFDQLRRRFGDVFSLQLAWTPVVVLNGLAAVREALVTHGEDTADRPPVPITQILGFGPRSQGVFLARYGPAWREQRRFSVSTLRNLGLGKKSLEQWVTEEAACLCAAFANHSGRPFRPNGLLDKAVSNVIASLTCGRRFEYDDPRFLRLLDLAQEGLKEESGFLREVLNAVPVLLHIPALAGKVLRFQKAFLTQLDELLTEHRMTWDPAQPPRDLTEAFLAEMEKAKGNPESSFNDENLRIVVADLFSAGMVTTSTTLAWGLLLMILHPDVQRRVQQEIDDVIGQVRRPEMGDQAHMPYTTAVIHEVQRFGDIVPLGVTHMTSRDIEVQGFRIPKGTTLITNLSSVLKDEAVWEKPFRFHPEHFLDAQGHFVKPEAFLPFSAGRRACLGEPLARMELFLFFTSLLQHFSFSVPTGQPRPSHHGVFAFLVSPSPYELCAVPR", "experiment": "Inhibition of CYP2D6 in human liver microsomes at 10 uM using dextromethorphan as substrate preincubated for 10 min followed by NADPH addition measured after 10 mins by LC-MS/MS analysis relative to control", "type": "ADME", "conditions": "probe dextromethorphan"}}, "note": "Active and inactive are the calls of the source. No cut-off for these calls is given here."}
{"compound": "CCN1CCN(c2cc(CN(C)C3CCCc4cccnc43)ncn2)CC1", "note": "(stereo unspecified)", "values": [{"measurement": "IC50", "setting": "[1]", "value": 320, "unit": "nM"}]}
{"compound": "CN1CCN(c2ccnc(CN(C)C3CCCc4cccnc43)n2)CC1", "note": "(stereo unspecified)", "values": [{"measurement": "IC50", "setting": "[1]", "value": 180, "unit": "nM"}]}
{"compound": "CN(Cc1cc(N2CCNCC2)ncn1)C1CCCc2cccnc21", "note": "(stereo unspecified)", "values": [{"measurement": "IC50", "setting": "[1]", "value": 2600, "unit": "nM"}]}
{"compound": "CN(C)C1CCN(c2cc(CN(C)C3CCCc4cccnc43)ncn2)CC1", "note": "(stereo unspecified)", "values": [{"measurement": "IC50", "setting": "[1]", "value": 630, "unit": "nM"}]}
{"compound": "CN1CCN(c2cc(CN(C)[C@@H]3CCCc4cccnc43)ncn2)CC1", "values": [{"measurement": "IC50", "setting": "[1]", "value": 1300, "unit": "nM"}, {"measurement": "IC50", "setting": "[2]", "value": 68, "unit": "nM"}]}
{"compound": "CN(Cc1cc(N2CCN(CCO)CC2)ncn1)C1CCCc2cccnc21", "note": "(stereo unspecified)", "values": [{"measurement": "IC50", "setting": "[1]", "value": 290, "unit": "nM"}]}
{"compound": "CN1CCCN(c2cc(CN(C)C3CCCc4cccnc43)ncn2)CC1", "note": "(stereo unspecified)", "values": [{"measurement": "IC50", "setting": "[1]", "value": 170, "unit": "nM"}]}
{"compound": "CN(Cc1ccncn1)C1CCCc2cccnc21", "note": "(stereo unspecified)", "values": [{"measurement": "IC50", "setting": "[1]", "value": "> 10000", "unit": "nM"}]}
{"compound": "CN(Cc1cc(N2CCN(C(=O)OC(C)(C)C)CC2)ncn1)C1CCCc2cccnc21", "note": "(stereo unspecified)", "values": [{"measurement": "IC50", "setting": "[1]", "value": "> 10000", "unit": "nM"}]}
{"compound": "CN1CCN(c2cc(CN(C)[C@H]3CCCc4cccnc43)ncn2)CC1", "values": [{"measurement": "IC50", "setting": "[1]", "value": 88, "unit": "nM"}, {"measurement": "IC50", "setting": "[2]", "value": 0.73, "unit": "nM"}, {"measurement": "IC50", "setting": "[3]", "value": "> 30000", "unit": "nM"}, {"measurement": "Papp A→B at 2 µM", "setting": "[4]", "value": 15, "unit": "×10⁻⁶ cm/s"}, {"measurement": "efflux ratio at 2 µM", "setting": "[5]", "value": 1.5}, {"measurement": "CLint scaled at 1 µM", "setting": "[6]", "value": 226, "unit": "mL/min/kg"}, {"measurement": "CLint scaled at 1 µM", "setting": "[7]", "value": 3860, "unit": "mL/min/kg"}, {"measurement": "half-life at 1 µM", "setting": "[8]", "value": 7.7, "unit": "min"}, {"measurement": "half-life at 1 µM", "setting": "[9]", "value": 1.4, "unit": "min"}]}
{"compound": "CN1CCN(c2ccnc(CN(C)C3CCCc4cccnc43)c2)CC1", "note": "(stereo unspecified)", "values": [{"measurement": "IC50", "setting": "[1]", "value": 200, "unit": "nM"}]}
{"compound": "CN1CCN(c2cccc(CN(C)C3CCCc4cccnc43)n2)CC1", "note": "(stereo unspecified)", "values": [{"measurement": "IC50", "setting": "[1]", "value": "> 10000", "unit": "nM"}]}
{"compound": "CC(C)N1CCN(c2cc(CN(C)C3CCCc4cccnc43)ncn2)CC1", "note": "(stereo unspecified)", "values": [{"measurement": "IC50", "setting": "[1]", "value": 210, "unit": "nM"}]}
{"compound": "CN1CCN(c2cc(CN(C)C3CCCc4cccnc43)ncn2)CC1.Cl", "note": "(stereo unspecified)", "values": [{"measurement": "IC50", "setting": "[1]", "value": 54, "unit": "nM"}, {"measurement": "inhibition", "setting": "[10]", "value": "Active"}, {"measurement": "IC50", "setting": "[2]", "value": 2.3, "unit": "nM"}, {"measurement": "Ratio IC50", "setting": "[11]", "value": 8}, {"measurement": "Activity", "setting": "[12]", "value": "inactive"}, {"measurement": "Activity", "setting": "[13]", "value": "inactive"}, {"measurement": "Activity", "setting": "[14]", "value": "Non-Toxic"}, {"measurement": "inhibition at 10 min, 10 µM", "setting": "[15]", "value": 9, "unit": "%"}, {"measurement": "inhibition at 10 min, 10 µM", "setting": "[16]", "value": 3, "unit": "%"}]}
{"compound": "CN(C)C1CCN(c2cc(CN(C)C3CCCc4cccnc43)ncn2)C1", "note": "(stereo unspecified)", "values": [{"measurement": "IC50", "setting": "[1]", "value": 150, "unit": "nM"}]}
{"compound": "CN(C)c1cc(CN(C)C2CCCc3cccnc32)ncn1", "note": "(stereo unspecified)", "values": [{"measurement": "IC50", "setting": "[1]", "value": "> 10000", "unit": "nM"}]}
{"compound": "CN1CCN(c2nccc(CN(C)C3CCCc4cccnc43)n2)CC1", "note": "(stereo unspecified)", "values": [{"measurement": "IC50", "setting": "[1]", "value": "> 10000", "unit": "nM"}]}
{"compound": "CN1CCN(c2cc(CN(CCCCNC(=O)OC(C)(C)C)C3CCCc4cccnc43)ncn2)CC1", "note": "(stereo unspecified)", "values": [{"measurement": "IC50", "setting": "[1]", "value": 18, "unit": "nM"}]}
{"compound": "c1cc(CN2CCCNCCNCCCNCC2)ccc1CN1CCCNCCNCCCNCC1", "values": [{"measurement": "inhibition", "setting": "[10]", "value": "Active"}]}
{"compound": "CN1CCN(c2cc(CN(C)C3CCCc4cccnc43)ccn2)CC1", "note": "(stereo unspecified)", "values": [{"measurement": "IC50", "setting": "[1]", "value": "> 10000", "unit": "nM"}]}
{"compound": "CN(Cc1cc(NCCN2CCOCC2)ncn1)C1CCCc2cccnc21", "note": "(stereo unspecified)", "values": [{"measurement": "IC50", "setting": "[1]", "value": 640, "unit": "nM"}]}
{"compound": "CN(Cc1cc(N2CCN(CC3CC3)CC2)ncn1)C1CCCc2cccnc21", "note": "(stereo unspecified)", "values": [{"measurement": "IC50", "setting": "[1]", "value": 1050, "unit": "nM"}]}
{"compound": "CN1CCN(c2cc(CN(CCCCN)C3CCCc4cccnc43)ncn2)CC1", "note": "(stereo unspecified)", "values": [{"measurement": "IC50", "setting": "[1]", "value": 18, "unit": "nM"}]}
{"compound": "CN(C)CCN(C)c1cc(CN(C)C2CCCc3cccnc32)ncn1", "note": "(stereo unspecified)", "values": [{"measurement": "IC50", "setting": "[1]", "value": 1020, "unit": "nM"}]}
